Hits are enriched below; roughly 3% of the tested compounds scored in any of these assays.
Wnt act: activators of Wnt/beta-catenin signaling; activation, % at 9.35 µM; 300,000 compounds, 1.2% hits; Wnt/beta-catenin reporter cell assay, activator, plate reader; AID 743398; in the data active = activation above about 30%, passing the limit was not always enough; inconclusive = no clear call, values can overlap the other calls;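 also: 0% = neutral control wells and 100% = positive control wells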
MITF TRPM1 HTS: MITF TRPM1 promoter activation in melanoma cells. SK-MEL-5 TRPM1-promoter luciferase, 24 h; % of positive control, neutral wells = 0. activation, % at 12.5 µM. 300,000 compounds, 0.75% hits. AID 588334;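 active = mean activation of at least 80% with every replicate also reaching 80%; inconclusive = mean reaches 80% but some replicate falls short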;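 also: 0% = neutral control wells and 100% = parthenolide positive control wells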
Xi reactivation: X-chromosome reactivation activator; XiGFP mouse fibroblasts, % GFP-positive cells imaging, 3 d; cells co-treated with 5-aza-dC sensitizer; scaled so ellipticine positive control = 100%; activation, % at 7.58 µM; 360,000 compounds, 0.055% hits; AID 743238;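 active = mean normalized replicate activation at least 10% and every replicate at or above 10%; inconclusive = only one of the two criteria met; inactive = mean below 10% and not all replicates reach 10%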;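 also: 0% = median of on-plate neutral control wells and 100% = ellipticine 6 µM median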
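assay system = SV40-immortalized XiGFP fibroblast cells, line 68-5-11 | buffer or medium = DMEM plus 5-aza-dC sensitizer | doses = single-point pinned compound dosing | times = 3-day compound exposure, then 15 min fixation at room temperature | benchmarks = positive control ellipticine, 6 µM final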
NSD2 inh: NSD2 (human) methyltransferase inhibition. 310,000 compounds, 0.54% hits. AID 743445. O96028. inhibition, % at 12.5 µM. NSD2 peptide methylation, AlphaScreen, 120 min; in the data active = inhibition above about 50%
CASP6 VEID inh: blocks human caspase-6 cleavage activity | purified caspase-6, Z-VEID-R110 cleavage fluorescence | inhibition, % at 12.5 µM | 350,000 compounds, 0.53% hits | AID 686996;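 active = mean inhibition across replicates at least about 35%, with every replicate also reaching that limit, limit read from the data; inconclusive = only one of the two criteria met; inactive = neither criterion met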;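 also: 0% = median of neutral control wells and 100% = no fluorescence left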
Target sequence (P55212 24-179 limits assumed): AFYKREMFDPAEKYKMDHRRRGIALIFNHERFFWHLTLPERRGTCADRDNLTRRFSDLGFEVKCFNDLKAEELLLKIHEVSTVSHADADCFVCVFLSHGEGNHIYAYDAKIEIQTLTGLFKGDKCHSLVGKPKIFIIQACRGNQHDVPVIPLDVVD
Target sequence (P55212 194-293 limits assumed): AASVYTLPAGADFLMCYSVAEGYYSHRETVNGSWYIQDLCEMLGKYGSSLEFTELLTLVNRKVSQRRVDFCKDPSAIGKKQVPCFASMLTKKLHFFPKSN
esBAF inh: inhibitors of esBAF chromatin remodeling in mouse ES cells; Bmi1-luciferase knock-in reporter, 24 h; 100% = twice the neutral-well signal; AID 602393; 350,000 compounds, 2% hits; reporter increase, % at 12.5 µM; in the data active = activation above about 40%; inconclusive = no clear call, values can overlap the other calls;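 also: 0% = median of the plate's neutral control wells and 100% = double that signal; a rise in the Bmi1 reporter signal indicates esBAF inhibition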
Numbers without * were called inactive; ? = inconclusive; · = no result shown.

SMILES	Wnt act	MITF TRPM1 HTS	Xi reactivation	NSD2 inh	CASP6 VEID inh	esBAF inh
CCCNC(=O)C[C@@H]1CC[C@@H]2[C@H](COc3ccc(NC(=O)COC)cc3C(=O)N2C)O1	·	·	0.0	·	·	-4.2
CCS(=O)(=O)N1CC2(C1)[C@H](c1ccccc1)[C@H](CO)N2C(=O)C1CC1	·	·	0.0	·	-1.5	·
CCOC(=O)c1ccc2nc(NC(C)=O)sc2c1	45.7*	41.8	0.0	-1.8	-3.0	47.2*
COCC(=O)Nc1ccc2c(c1)OC[C@@H](C)N(Cc1cncnc1)C[C@@H](C)[C@@H](OC)CN(C)C2=O	·	·	0.3	·	·	-4.0
C[C@@H]1CN([C@@H](C)CO)C(=O)Cc2cc(NC(=O)CCCCCC(=O)Nc3ccccc3N)ccc2O[C@H]1CN(C)CC1CC1	·	·	-0.2	·	0.0	·
COc1ccc(/C(N)=N/OC(=O)c2cccc([N+](=O)[O-])c2)cc1	·	24.7	·	-11.0	·	64.1*
COc1cc(/C=C2\CCC/C(=C\c3ccc(O)c(OC)c3)C2=O)ccc1O	2.2	-11.0	0.3	12.0	16.8	9.1
Cc1ccc2c(c1)sc1nc(=O)n(-c3ccccc3)c(=O)n12	54.8*	47.8	0.0	·	0.5	·
COc1cccc(CN2[C@H](CO)[C@H](c3ccccc3)C23CN(Cc2ccccc2OC)C3)c1	·	·	0.1	·	·	·
OC(c1ccccc1)c1ncc(-c2ccccc2F)[nH]1 (configuration not stated)	9.1	·	0.2	-2.2	1.3	62.1*
COc1ccc(C(=O)Nc2ccccc2C(N)=O)cc1	·	83.0*	·	0.6	·	33.1
CCC(C)(C)n1nnnc1C(c1cc2cc(OC)c(OC)cc2[nH]c1=O)N1CCc2ccccc21 (configuration not stated)	·	-9.0	·	-1.7	·	·
O=C(N[C@H]1CC[C@@H](CCNC(=O)C2CCOCC2)O[C@H]1CO)c1ccccn1	·	·	-0.1	·	4.1	-3.8
Cc1ccc(S(=O)(=O)n2nc(-c3ccco3)nc2SCc2ccccc2)cc1	·	47.4	·	-1.4	·	47.6*
Cc1ccc(NC(=O)c2cccnc2)cc1C	4.6	·	0.1	-3.0	-1.1	49.3*
OC[C@@H]1CC[C@@H](Cc2ccc(-c3ccccc3)cc2)O1	29.2	6.0	-0.2	·	-18.7	68.2*
CN1CCN(C(=O)C[C@@H]2CC[C@@H]3[C@H](COC[C@@H](O)CN3C(=O)Nc3cc(Cl)cc(Cl)c3)O2)CC1	·	·	0.0	·	-8.1	-2.7
COc1ccc([C@@H]2C/C=C\C[C@@H](c3ccccc3)NC(=O)CCC(=O)N2)c(OC)c1	·	·	0.2	·	·	·
O=C(CC(Nc1ccccc1)C(=O)O)c1ccccc1 (configuration not stated)	·	101.2*	·	5.3	·	·
CC(=O)N1C[C@@H]2[C@H](c3ccccc31)[C@H](CO)N2C(=O)c1ccc(F)cc1	·	·	0.0	·	0.3	-1.3
C/C(=C\C(=O)c1ccccc1)Nc1ccc2c(c1)OCO2	7.8	59.5	0.0	10.1	-1.4	·
Cn1cccc1/C=C1\CCc2ccccc2C1=O	34.1*	4.9	0.0	14.6	4.2	-46.4
CC(=O)N1CC2(C1)[C@H](c1ccc(-c3cccc(F)c3)cc1)[C@H](CO)N2CC1CCCC1	·	·	0.3	·	16.0	·
COC1C(CO)OC(n2c3c(Cl)cccc3c3c4c(c5c6cccc(Cl)c6[nH]c5c32)C(=O)NC4=O)C(O)C1O (configuration not stated)	10.4	-85.6	23.4*	·	0.7	·
O=S(=O)(/N=C(/Nc1nc2ccccc2s1)c1ccccc1)c1ccc(F)cc1	24.8	47.8	0.0	-0.1	-0.8	50.2*
SMILES	Wnt act	MITF TRPM1 HTS	Xi reactivation	NSD2 inh	CASP6 VEID inh	esBAF inh
Cc1ccc(NC(=O)COC(=O)c2nn(-c3ccc(Cl)cc3)cc2O)cc1	4.7	30.6	0.1	-2.5	0.6	49.1*
CN1C(=O)c2cc(NC(=O)c3ccc(F)c(F)c3)ccc2OC[C@@H]2O[C@H](CC(=O)O)CC[C@@H]21	·	·	0.0	·	·	-0.6
CCOC(=O)C1=C(Nc2ccc(OC)cc2)OCC1=O	36.3*	·	-0.1	-10.0	3.6	·
Cc1ccnc(NC(=O)c2ccc(Cl)s2)c1	·	87.1*	·	-2.7	·	60.7*
CCCC#Cc1ccc([C@H]2[C@@H](CO)N3C(=O)CN(C(=O)Nc4cc(F)ccc4F)C[C@@H]23)cc1	·	·	0.7	·	·	·
C[C@H]1CN(C)C(=O)Cc2ccccc2O[C@@H]1CN(C)S(C)(=O)=O	·	·	0.2	·	·	·
CSc1ccccc1OCc1cc(C(=O)NCC(C)Oc2cccnc2)no1 (configuration not stated)	-4.0	·	9.7	-5.9	-2.1	27.6
Cc1ccc(/C=N/Nc2ccc(Cl)nn2)cc1	37.4*	95.1*	0.1	2.4	-3.3	·
N#Cc1nc(-c2ccc(F)cc2)oc1NCc1ccco1	6.3	15.6	0.0	-0.8	2.2	28.3
CCOC(=O)c1ccc(-c2nnc(-c3ccc(Cl)cc3Cl)o2)cc1	·	87.4*	·	-2.4	·	44.6*
Cc1cc(C)cc(C(=O)NCC(=O)N2CCC3(CC2)NCCc2[nH]cnc23)c1	-0.4	-3.8	0.1	-1.2	-3.3	-3.2
Cc1ccc(-c2cnc(-c3ccncc3)o2)cc1	·	40.0	·	0.7	·	45.3*
O=c1c(-c2ccc(O)cc2)coc2cc(OC3OC(CO)C(O)C(O)C3O)cc(O)c12 (configuration not stated)	?	30.5	0.0	·	2.1	22.0
O=C(c1ccc(Cn2c(=S)[nH]c3ccc(N4CCOCC4)cc3c2=O)cc1)N1CCN(c2ccc(F)cc2)CC1	21.2	39.3	0.0	-1.8	0.4	·
O=C(/C=C/c1ccccc1)c1ccc2ccccc2c1	-0.5	52.4	0.2	0.6	0.9	68.2*
O=C(Nc1ccccc1)OCC1CCCN2CCCCC12 (configuration not stated)	-2.4	-3.3	·	1.6	·	7.6
C[C@H]1CN([C@@H](C)CO)C(=O)c2cc(-c3cccnc3)cnc2O[C@@H]1CN(C)C(=O)Cc1cccnc1	·	·	-0.5	·	0.7	-5.6
CN1C(=O)c2cc(NS(C)(=O)=O)ccc2OC[C@@H]2O[C@H](CC(=O)NC3CCCCC3)CC[C@H]21	·	·	0.0	·	-1.5	-5.7
CN(C)c1ncc(C2=C(Cl)C(=O)C(N3CCCC3)=C(Cl)C2=O)s1	0.9	-60.2	·	56.9*	·	-5.9
Cc1noc(C(=O)Nc2ccc(C#N)cc2)c1Cl	0.0	-0.8	0.1	-0.4	-0.8	11.6
NC(=O)C1CCN(c2nc(-c3ccccc3C(F)(F)F)cs2)CC1	14.0	75.4	0.1	·	·	68.0*
O=C(Cc1cccnc1)N1CC(=O)N2[C@@H](CO)[C@H](c3ccc(-c4cccc(F)c4)cc3)[C@@H]2C1	·	·	0.5	·	·	·
O=C(O)c1ccc(N/N=C/c2cccc3cccnc23)cc1	40.8*	65.9	0.2	-2.6	1.6	·
Cc1noc(C)c1NC(=O)Nc1ccc2c(c1)CC(=O)N([C@@H](C)CO)C[C@H](C)[C@H](CN(C)CC1CCCCC1)O2	·	·	0.1	·	-0.2	-0.5
COc1ccccc1Nc1nc(Cl)nc(NC(C)(C)C)n1	-0.3	-6.2	0.3	-1.2	4.0	·

Screening results: PubChem, Broad Institute
